Data as given in the RNAGym collection of RNA variant scans (doi:10.1002/anie.201605470).

B1: Osa-1-4 twister ribozyme (parent)
chain: CCGCCUAACACUGCCAAUGCCGGUCCCAAGCCCGGAUAAAAGUGGAGGGGGCGG

Variants of: B1
Test: self-cleavage, relative activity (ratio to wild type); higher = more cleavage; co-transcriptional
How it was run: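 The 48 positions downstream of the cleavage site in a 54-nucleotide Oryza sativa twister ribozyme template were synthesised at 97 % wild-type base and 1 % of each other base. The template was transcribed in vitro at 37 °C for 2 h, with self-cleavage allowed during transcription. Reads with or without upstream sequence after deep sequencing marked cleavage status, and relative activity is fraction cleaved normalised to wild type.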

Variant	self-cleavage
CCGCCUAACACUGCCAAUGCCGGUCCCAGGCCCGGAUAAAAGUGGUGGGGGCGG [A29G A46U]	0.04
CCGCCUAACACUGCCAAUGCCGGUCCCAGGCCCGGAUAAAAGUGGCGGGGGCGG [A29G A46C]	0.03
CCGCCUAACACUGCCAAUGCCGGUCCCAGGCCCGGAUAAAAGUGGGGGGGGCGG [A29G A46G]	0.04
CCGCCUAACACUGCCAAUGCCGGUCCCACGCCCGGAUAAAAGUGGAGGGGCCGG [A29C G51C]	0.02
CCGCCUAACACUGCCAAUGCCGGUCCCACGCCCGGAUAAAAGUGGAGGGGUCGG [A29C G51U]	0.03
CCGCCUAACACUGCCAAUGCCGGUCCCACGCCCGGAUAAAAGUGGAGGGGACGG [A29C G51A]	0.03
CCGCCUAACACUGCCAAUGCCGGCCCCACGCCCGGAUAAAAGUGGAGGGGGCGG [A29C U24C]	0.09
CCGCCUAACACUGCCAAUGCCGGACCCACGCCCGGAUAAAAGUGGAGGGGGCGG [A29C U24A]	0.04
CCGCCUAACACUGCCAAUGCCGGGCCCACGCCCGGAUAAAAGUGGAGGGGGCGG [A29C U24G]	0.02
CCGCCUAACACUGCCAAUGCCGGUCCCACGCCCGGAUAAAAGUGAAGGGGGCGG [A29C G45A]	0.02
CCGCCUAACACUGCCAAUGCCGGUCCCACGCCCGGAUAAAAGUGUAGGGGGCGG [A29C G45U]	0.01
CCGCCUAACACUGCCAAUGCCGGUCCCACGCCCGGAUAAAAGUGCAGGGGGCGG [A29C G45C]	0.01
CCGCCUAACACUGCCAAUGCCGGUCCCAGGCCCGGAUCAAAGUGGAGGGGGCGG [A29G A38C]	0.16
CCGCCUAACACUGCCAAUGCCGGUCCCAGGCCCGGAUGAAAGUGGAGGGGGCGG [A29G A38G]	0.15
CCGCCUAACACUGCCAAUGCCGGUCCCAGGCCCGGAUUAAAGUGGAGGGGGCGG [A29G A38U]	0.16
CCGCCUAACACUGCCAAUGCCGGUCCCACGCCCGGAUAAAAGUGGAGGGCGCGG [A29C G50C]	0.03
CCGCCUAACACUGCCAAUGCCGGUCCCACGCCCGGAUAAAAGUGGAGGGAGCGG [A29C G50A]	0.05
CCGCCUAACACUGCCAAUGCCGGUCCCACGCCCGGAUAAAAGUGGAGGGUGCGG [A29C G50U]	0.04
CCGCCUAACACUGCCAAUGCCGGUCCCACGCCCGGAUAAAAGUGGAAGGGGCGG [A29C G47A]	0.02
CCGCCUAACACUGCCAAUGCCGGUCCCACGCCCGGAUAAAAGUGGACGGGGCGG [A29C G47C]	0.02
CCGCCUAACACUGCCAAUGCCGGUCCCACGCCCGGAUAAAAGUGGAUGGGGCGG [A29C G47U]	0.03
CCGCCUAGCACUGCCAAUGCCGGUCCCAGGCCCGGAUAAAAGUGGAGGGGGCGG [A29G A8G]	0.11
CCGCCUACCACUGCCAAUGCCGGUCCCAGGCCCGGAUAAAAGUGGAGGGGGCGG [A29G A8C]	0.04
CCGCCUAUCACUGCCAAUGCCGGUCCCAGGCCCGGAUAAAAGUGGAGGGGGCGG [A29G A8U]	0.07

Variant	self-cleavage
CCGCCUAACACUGUCAAUGCCGGUCCCAGGCCCGGAUAAAAGUGGAGGGGGCGG [A29G C14U]	0.06
CCGCCUAACACUGGCAAUGCCGGUCCCAGGCCCGGAUAAAAGUGGAGGGGGCGG [A29G C14G]	0.08
CCGCCUAACACUGACAAUGCCGGUCCCAGGCCCGGAUAAAAGUGGAGGGGGCGG [A29G C14A]	0.04
CCGCCUAACACUGCCAAUGCCGGUCCCAGGCCCGGAUAAACGUGGAGGGGGCGG [A29G A41C]	0.21
CCGCCUAACACUGCCAAUGCCGGUCCCAGGCCCGGAUAAAGGUGGAGGGGGCGG [A29G A41G]	0.12
CCGCCUAACACUGCCAAUGCCGGUCCCAGGCCCGGAUAAAUGUGGAGGGGGCGG [A29G A41U]	0.46
CCGCCUAACACUGCCAAUGCCGGUCCCACGCCCGGAUAAAAGUGGAGGGGGCGA [A29C G54A]	0.03
CCGCCUAACACUGCCAAUGCCGGUCCCACGCCCGGAUAAAAGUGGAGGGGGCGU [A29C G54U]	0.08
CCGCCUAACACUGCCAAUGCCGGUCCCACGCCCGGAUAAAAGUGGAGGGGGCGC [A29C G54C]	0.04
CCGCCUAACACUGCCAAUGCCGGUCCCACGCCCGGAUAAAAGUGGAGGGGGCCG [A29C G53C]	0.02
CCGCCUAACACUGCCAAUGCCGGUCCCACGCCCGGAUAAAAGUGGAGGGGGCAG [A29C G53A]	0.03
CCGCCUAACACUGCCAAUGCCGGUCCCACGCCCGGAUAAAAGUGGAGGGGGCUG [A29C G53U]	0.03
CCGCCUAACACUGCCAAUGCCGGUCCCACGCCCGGAUAAAAGUGGAGCGGGCGG [A29C G48C]	0.02
CCGCCUAACACUGCCAAUGCCGGUCCCACGCCCGGAUAAAAGUGGAGAGGGCGG [A29C G48A]	0.01
CCGCCUAACACUGCCAAUGCCGGUCCCACGCCCGGAUAAAAGUGGAGUGGGCGG [A29C G48U]	0.01
CCGCCUAACACUGCCAAUGCCGGUCCCAGGACCGGAUAAAAGUGGAGGGGGCGG [A29G C31A]	0.02
CCGCCUAACACUGCCAAUGCCGGUCCCAGGUCCGGAUAAAAGUGGAGGGGGCGG [A29G C31U]	0.12
CCGCCUAACACUGCCAAUGCCGGUCCCAGGGCCGGAUAAAAGUGGAGGGGGCGG [A29G C31G]	0.05
CCGCCUAACACUGCCAAUGCCGGUCUCAGGCCCGGAUAAAAGUGGAGGGGGCGG [A29G C26U]	0.08
CCGCCUAACACUGCCAAUGCCGGUCACAGGCCCGGAUAAAAGUGGAGGGGGCGG [A29G C26A]	0.04
CCGCCUAACACUGCCAAUGCCGGUCGCAGGCCCGGAUAAAAGUGGAGGGGGCGG [A29G C26G]	0.1
CCGCCUAACACUGCCAAUGCCGGUCCCAGGCCCGGCUAAAAGUGGAGGGGGCGG [A29G A36C]	0.07
CCGCCUAACACUGCCAAUGCCGGUCCCAGGCCCGGGUAAAAGUGGAGGGGGCGG [A29G A36G]	0.47
CCGCCUAACACUGCCAAUGCCGGUCCCAGGCCCGGUUAAAAGUGGAGGGGGCGG [A29G A36U]	0.32
